Measured values reported in ChEMBL document CHEMBL1135694, “Optimization of alkylidene hydrazide based human glucagon receptor antagonists. Discovery of the highly potent and orally available 3-cyano-4-hydroxybenzoic acid [1-(2,3,5,6-tetramethylbenzyl)-1H-indol-4-ylmethylene]hydrazide” (J Med Chem, 2002).

How the values were obtained:
Glucagon receptor = Glucagon receptor (Homo sapiens, UniProt P47871); experiment: In vitro binding affinity for recombinant human glucagon receptor (hGGR) in BHK cells; assay type: cell-based
In short: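 Membranes (4 µg) from BHK cells expressing the cloned human glucagon receptor. Compounds were diluted in DMSO, and a glucagon standard curve was run. IC50 given as mean ± SD, n = 3.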

[1] = Turnover in rat liver microsomes; assay type: ADME, Microsome
In short: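 Rat liver microsomes (0.331 mg/mL protein) with 10 µM compound, 1 mM UDP-GA and 1 mM NADPH in KH2PO4 buffer, pH 7.4, at 37 °C. Sampled at 0-30 min (n = 3), stopped with MeCN. Rate was taken from parent disappearance by LC-MS.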

Glucagon receptor, sequence (P47871 whole entry): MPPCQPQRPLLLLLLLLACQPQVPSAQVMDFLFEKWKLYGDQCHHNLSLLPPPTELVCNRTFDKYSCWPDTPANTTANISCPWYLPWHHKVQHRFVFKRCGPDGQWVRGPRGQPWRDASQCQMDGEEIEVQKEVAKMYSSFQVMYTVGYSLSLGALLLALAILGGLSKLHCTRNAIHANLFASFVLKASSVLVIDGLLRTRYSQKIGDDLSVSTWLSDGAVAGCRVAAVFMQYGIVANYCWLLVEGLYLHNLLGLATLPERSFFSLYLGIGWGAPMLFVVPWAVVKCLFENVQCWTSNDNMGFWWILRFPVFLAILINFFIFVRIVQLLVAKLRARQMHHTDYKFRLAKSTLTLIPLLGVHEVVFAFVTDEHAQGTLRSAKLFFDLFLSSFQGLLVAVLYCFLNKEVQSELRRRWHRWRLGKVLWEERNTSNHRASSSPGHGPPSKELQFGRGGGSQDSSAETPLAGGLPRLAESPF

Row | Structure (SMILES) | IC50 (Glucagon receptor) | Metabolism [1]
1 | CC(C)(C)C(=O)Nc1ccc(/C=N/NC(=O)c2ccc(O)c(Cl)c2)c2ccccc12 | 33 nM | 45 pmol/min/mg
2 | CN(C)CCN(C)C(=O)Cc1ccc(/C=N/NC(=O)c2ccc(O)c(Cl)c2)c2ccccc12 | 441 nM | 
3 | O=C(N/N=C/c1cccc2c1ccn2Cc1ccc(C(F)(F)F)cc1)c1ccc(O)c(Cl)c1 | 33.8 nM | 116 pmol/min/mg
4 | CC1CCCCN1C(=O)Cc1ccc(/C=N/NC(=O)c2ccc(O)c(C#N)c2)c2ccccc12 (stereo unspecified) | 11.6 nM | 65 pmol/min/mg
5 | CC(C)CS(=O)(=O)c1ccc(/C=N/NC(=O)c2ccc(O)c(Cl)c2)c2ccccc12 | 181 nM | 110 pmol/min/mg
6 | COc1cc(NC(=O)CCc2ccc(C(F)(F)F)cc2)ccc1/C=N/NC(=O)c1ccc(O)c(C#N)c1 | 15.7 nM | 
7 | O=C(N/N=C/c1cccc2c(OCc3ccc(OC(F)(F)F)cc3)cccc12)c1ccc(O)c(Cl)c1 | 12.9 nM | 
8 | O=C(N/N=C/c1ccc(CC(=O)N2CCN(Cc3ccccc3)CC2)c2ccccc12)c1ccc(O)c(Cl)c1 | 9.2 nM | 359 pmol/min/mg
9 | N#Cc1cc(C(=O)N/N=C/c2cn(C(=O)CC3CCCC3)c3ccccc23)ccc1O | 6.4 nM | 136 pmol/min/mg
10 | CN(C)c1ccc(C(=O)n2cc(/C=N/NC(=O)c3ccc(O)c(C#N)c3)c3ccccc32)cc1 | 19.1 nM | 606 pmol/min/mg
11 | O=C(N/N=C/c1ccc(CC(=O)N2CCN(c3ccc(F)cc3)CC2)c2ccccc12)c1ccc(O)c(Cl)c1 | 12.3 nM | 160 pmol/min/mg
12 | O=C(N/N=C/c1cccc2c(CO)cccc12)c1ccc(O)c(Cl)c1 | 200 nM | 225 pmol/min/mg
13 | CN(C)CCN(Cc1ccccc1)C(=O)Cc1ccc(/C=N/NC(=O)c2ccc(O)c(C#N)c2)c2ccccc12 | 10.4 nM | 240 pmol/min/mg
14 | O=C(N/N=C/c1ccc(OCCNCc2ccc(OC(F)(F)F)cc2)c2ccccc12)c1ccc(O)c(Cl)c1 | 27.7 nM | 167 pmol/min/mg
15 | O=C(N/N=C/c1ccc(CC(=O)N2CCN(Cc3ccc(Cl)cc3)CC2)c2ccccc12)c1ccc(O)c(Cl)c1 | 4.6 nM | 101 pmol/min/mg
16 | O=C(N/N=C/c1ccc(CO)c2ccccc12)c1ccc(O)c(F)c1 | 29.4 nM | 89 pmol/min/mg
17 | N#Cc1cc(C(=O)N/N=C/c2cccc3c2ccn3Cc2ccc(C(F)(F)F)cc2)ccc1O | 22.3 nM | 59 pmol/min/mg
18 | COc1cc(OCCN2CCc3ccccc3C2)ccc1/C=N/NC(=O)c1ccc(O)c(Cl)c1 | 120 nM | 322 pmol/min/mg
19 | CN1CCN(C(=O)Cc2ccc(/C=N/NC(=O)c3ccc(O)c(Cl)c3)c3ccccc23)CC1 | 268 nM | 283 pmol/min/mg
20 | O=C(N/N=C/c1ccc(CS(=O)(=O)Cc2ccc(OC(F)(F)F)cc2)c2ccccc12)c1ccc(O)c(Cl)c1 | 6.8 nM | 14 pmol/min/mg

Row | Structure (SMILES) | IC50 (Glucagon receptor) | Metabolism [1]
21 | O=C(N/N=C/c1ccc(C(=O)NCCc2ccc(Cl)cc2)c2ccccc12)c1ccc(O)c(Cl)c1 | 5.9 nM | 32 pmol/min/mg
22 | NC(=O)[C@H](Cc1ccccc1)NCc1ccc(/C=N/NC(=O)c2ccc(O)c(Cl)c2)c2ccccc12 | 61.8 nM | 178 pmol/min/mg
23 | O=C(N/N=C/c1ccc2c(ccn2Cc2ccc(OC(F)(F)F)cc2)c1)c1ccc(O)c(Cl)c1 | 286 nM | 
24 | COc1cc(NC(=O)CCc2ccc(C(F)(F)F)cc2)ccc1/C=N/NC(=O)c1ccc(O)c(Cl)c1 | 33.5 nM | 
25 | COc1cc(NC(=O)CCc2ccc(C(F)(F)F)cc2)ccc1/C=N/NC(=O)c1ccc(O)c(Cl)c1.O | 21.2 nM | 107 pmol/min/mg
26 | O=C(COc1ccc(/C=N/NC(=O)c2ccc(O)c(Cl)c2)c2ccccc12)Nc1ccc(Cl)cc1 | 51.7 nM | 
27 | COCc1ccc(/C=N/NC(=O)c2ccc(O)c(Cl)c2)c2ccccc12 | 75.5 nM | 
28 | O=C(N/N=C/c1cn(Cc2ccccc2)c2ccccc12)c1ccc(O)c(Cl)c1 | 615 nM | 
29 | N#Cc1cc(C(=O)N/N=C/c2ccc(OCC(=O)N3CC=C(c4ccc(Br)cc4)CC3)c3ccccc23)ccc1O | 6.1 nM | 50 pmol/min/mg
30 | Cc1cc(C)c(Cn2ccc3c(/C=N/NC(=O)c4ccc(O)c(Cl)c4)cccc32)c(C)c1 | 5.8 nM | 
31 | COc1ccc2oc(C(=O)Nc3ccc(/C=N/NC(=O)c4ccc(O)c(Cl)c4)c(OC)c3)cc2c1 | 90.6 nM | 31 pmol/min/mg
32 | O=C(N/N=C/c1ccc(OCC(=O)N2CCc3ccccc3C2)c2ccccc12)c1ccc(O)c(Cl)c1 | 13.8 nM | 254 pmol/min/mg
33 | COc1cc(NC(=O)CSc2ccc(OC(F)(F)F)cc2)ccc1/C=N/NC(=O)c1ccc(O)c(Cl)c1 | 14.5 nM | 23 pmol/min/mg
34 | CC(C)c1ccc(Cn2ccc3c(/C=N/NC(=O)c4ccc(O)c(Cl)c4)cccc32)cc1 | 23 nM | 48 pmol/min/mg
35 | CCN(CC)C(=O)Cc1ccc(/C=N/NC(=O)c2ccc(O)c(Cl)c2)c2ccccc12 | 22.6 nM | 323 pmol/min/mg
36 | O=C(N/N=C/c1ccc(CO)c2ccccc12)c1ccc(O)c(Cl)c1 | 41.1 nM | 75 pmol/min/mg
37 | COc1cc(/C=N/NC(=O)c2ccc(O)c(Cl)c2)cc(Cl)c1OCCN1CCc2ccccc2C1 | 485 nM | 
38 | CN(C)CCN(Cc1ccccc1)C(=O)Cc1ccc(/C=N/NC(=O)c2ccc(O)c(Cl)c2)c2ccccc12 | 6.2 nM | 
39 | O=C(N/N=C/c1ccc(O)c2ccccc12)c1ccc(O)c(Cl)c1 | 203 nM | 
40 | O=C(N/N=C/c1ccc(N(C(=O)C2CCCC2)C(=O)C2CCCC2)c2ccccc12)c1ccc(O)c(Cl)c1 | 3.4 nM | 

Second part, the compound after the results:

Row | IC50 (Glucagon receptor) | Metabolism [1] | Structure (SMILES)
41 | 27.5 nM | 190 pmol/min/mg | O=C(N/N=C/c1cccc2c1ccn2Cc1ccc(Cl)c(Cl)c1)c1ccc(O)c(Cl)c1
42 | 7.4 nM | 279 pmol/min/mg | CCC1CCCCN1C(=O)Cc1ccc(/C=N/NC(=O)c2ccc(O)c(Cl)c2)c2ccccc12 (stereo unspecified)
43 | 73 nM | 136 pmol/min/mg | COc1cc(/C=N/NC(=O)c2ccc(O)c(Cl)c2)ccc1NC(=O)COc1ccc(OC(F)(F)F)cc1
44 | 4.9 nM | 53 pmol/min/mg | N#Cc1cc(C(=O)N/N=C/c2ccc(C(=O)N3CCN(Cc4ccc(Cl)cc4)CC3)c3ccccc23)ccc1O
45 | 89.3 nM | 187 pmol/min/mg | O=C(COc1ccc(/C=N/NC(=O)c2ccc(O)c(Cl)c2)c2ccccc12)NC1CCN(Cc2ccccc2)C1 (stereo unspecified)
46 | 221 nM |  | O=C(N/N=C/c1ccc(CS(=O)(=O)C2CCCC2)c2ccccc12)c1ccc(O)c(Cl)c1
47 | 38.8 nM | 134 pmol/min/mg | O=C(N/N=C/c1ccc(NC(=O)C2CCCC2)c2ccccc12)c1ccc(O)c(Cl)c1
48 | 357 nM | 110 pmol/min/mg | CC(C)S(=O)(=O)c1ccc(/C=N/NC(=O)c2ccc(O)c(Cl)c2)c2ccccc12
49 | 14.7 nM |  | O=C(N/N=C/c1ccc(OCCNCc2ccc(Cl)c(Cl)c2)c2ccccc12)c1ccc(O)c(Cl)c1
50 | 29.8 nM | 37 pmol/min/mg | N#Cc1cc(C(=O)N/N=C/c2ccc(CO)c3ccccc23)ccc1O
51 | 54.3 nM | 233 pmol/min/mg | O=C(N/N=C/c1ccc(OCCNCc2ccccc2OC(F)(F)F)c2ccccc12)c1ccc(O)c(Cl)c1
52 | 133 nM |  | COc1cc(OCCNCc2ccc(C(F)(F)F)cc2)ccc1/C=N/NC(=O)c1ccc(O)c(Cl)c1
53 | 305 nM |  | O=C(N/N=C/c1cn(Cc2ccc(OC(F)F)cc2)c2ccccc12)c1ccc(O)c(Cl)c1
54 | 11.4 nM |  | O=C(N/N=C/c1ccc(OCC(=O)N2CCC(O)(c3ccc(Br)cc3)CC2)c2ccccc12)c1ccc(O)c(Cl)c1
55 | 6.6 nM | 44 pmol/min/mg | O=C(N/N=C/c1ccc(OCC(=O)N2CC=C(c3ccc(Br)cc3)CC2)c2ccccc12)c1ccc(O)c(Cl)c1
56 | 96.7 nM | 51 pmol/min/mg | O=C(N/N=C/c1ccc(CN2CCN(Cc3ccc(Cl)cc3)CC2)c2ccccc12)c1ccc(O)c(Cl)c1
57 | 63.2 nM | 74 pmol/min/mg | COc1cc(/C=N/NC(=O)c2ccc(O)c(Cl)c2)ccc1NC(=O)Cc1csc2ccccc12
58 | 8.3 nM | 267 pmol/min/mg | CC1CCCCN1C(=O)Cc1ccc(/C=N/NC(=O)c2ccc(O)c(Cl)c2)c2ccccc12 (stereo unspecified)
59 | 22.9 nM |  | O=C(N/N=C/c1cccc2c1ccn2Cc1ccc(OC(F)(F)F)cc1)c1ccc(O)c(Cl)c1
60 | 28.7 nM |  | COc1cc(NC(=O)Cc2ccc(Cl)cc2)ccc1/C=N/NC(=O)c1ccc(O)c(C#N)c1
61 | 2.8 nM | 250 pmol/min/mg | N#Cc1cc(C(=O)N/N=C/c2ccc(N(C(=O)C3CCCC3)C(=O)C3CCCC3)c3ccccc23)ccc1O
62 | 7.9 nM | 178 pmol/min/mg | O=C(N/N=C/c1ccc(CC(=O)N2CCN(c3ccccc3F)CC2)c2ccccc12)c1ccc(O)c(Cl)c1
63 | 163 nM | 31 pmol/min/mg | CC(C)S(=O)(=O)Cc1ccc(/C=N/NC(=O)c2ccc(O)c(C#N)c2)c2ccccc12
